For eight molecules, inhibition and IC50 results are on record in ChEMBL document CHEMBL1130325, “Novel non-nucleoside inhibitors of human immunodeficiency virus type 1 reverse transcriptase. 6. 2-Indol-3-yl- and 2-azaindol-3-yl-dipyridodiazepinones” (J Med Chem, 1997).

For experiment [1], the target named is Human immunodeficiency virus type 1 reverse transcriptase (Human immunodeficiency virus 1) (UniProt Q72547). In words: Inhibition against HIV-1 wild type reverse transcriptase […].
The subject of experiment [2] is Human immunodeficiency virus type 1 reverse transcriptase (Human immunodeficiency virus 1), Q72547 [[…]]. In words: Inhibition against HIV-1 mutant Y188L reverse transcriptase at 1 mM.
The test system of experiment [3] is Human immunodeficiency virus type 1 reverse transcriptase (Human immunodeficiency virus 1), Q72547 [Y181C]. In words: Inhibition against HIV-1 mutant Y181C reverse transcriptase at 1 mM.
For experiment [4], the target named is Human immunodeficiency virus type 1 reverse transcriptase (Human immunodeficiency virus 1, UniProt Q72547). In words: Inhibitory concentration against HIV-1 wild type reverse transcriptase. In outline:
(§1)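 HIV-1 RT is at 0.63 nM in 50 mM Tris pH 7.8 with 4 mM DTT, 60 mM NaCl, 2 mM MgCl2, 0.02% Chaps, 4.8 μg/mL poly(rC)/oligo(dG) and 0.45 μM [3H]dGTP. Incubation is 30 min at room temperature in triplicate wells; [3H] incorporation is read after acid precipitation, minus EDTA background.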

Experiment [5] concerns the target Human immunodeficiency virus type 1 reverse transcriptase (Human immunodeficiency virus 1, UniProt Q72547, V106A). The experiment can be described thus: Inhibition against HIV-1 mutant V106A reverse transcriptase […].
For experiment [6], the target named is Human immunodeficiency virus type 1 reverse transcriptase (Human immunodeficiency virus 1, UniProt Q72547, G190A). In words: Inhibition against HIV-1 mutant G190A reverse transcriptase […].
For experiment [7], the target named is Human immunodeficiency virus type 1 reverse transcriptase (Human immunodeficiency virus 1, UniProt Q72547, K103N). The experiment can be described thus: Inhibition against HIV-1 mutant K103N reverse transcriptase […].
The target of experiment [8] is Human immunodeficiency virus type 1 reverse transcriptase (Human immunodeficiency virus 1, UniProt Q72547, Y181C). The experiment can be described thus: Inhibitory concentration against HIV-1 mutant Y181C reverse transcriptase. An outline of the steps: as §1
Experiment [9] deals with Human immunodeficiency virus type 1 reverse transcriptase (Human immunodeficiency virus 1, UniProt Q72547, P236L). In words: Inhibition against HIV-1 mutant P236L reverse transcriptase […].
Experiment [10] has as its target Human immunodeficiency virus type 1 reverse transcriptase (Human immunodeficiency virus 1, UniProt Q72547, Y188L). In words: Inhibitory concentration against HIV-1 mutant Y188L reverse transcriptase. An outline of the steps:
as §1

As a reminder, the inhibition is the percentage by which the read-out fell short of the control. A high value points to a strong effect. In the case of `CCN1c2ncccc2C(=O)N(C)c2ccc(-c3c[nH]c4cccnc34)nc21`, the inhibition turned out to be 21% in [1], 37% in experiment [2] and 18% in experiment [3].
For orientation: IC50 means the concentration needed to halve the response being measured. A higher IC50 goes with lower potency. `CCN1c2ncccc2C(=O)N(C)c2ccc(-c3c[nH]c4ccc(OC)cc34)nc21`: the inhibition in [1] came to 61%; in experiment [2], 58%; in [3], 45%. For the same molecule, the IC50 in experiment [4] worked out at 200 nM; in [5], 3090 nM; in [6], 600 nM; in experiment [7], 935 nM; in experiment [8], 230 nM; in [9], 404 nM. The molecule also registered an IC50 in experiment [10] of 730 nM.
As to `CCN1c2ncccc2C(=O)N(C)c2ccc(-c3c[nH]c4ncccc34)nc21`, the inhibition came out at 76% in experiment [1], 39% in experiment [2] and 70% in experiment [3]. Also, the 50% inhibitory concentration (IC50) in [4] worked out at 210 nM; in [8], 200 nM; in [10], 1300 nM.
For `CCN1c2ncccc2C(=O)N(C)c2ccc(-c3c[nH]c4ccncc34)nc21`, the inhibition in experiment [1] came to 87%; in [2], 3%; in experiment [3], 66%. The IC50 amounted to 130 nM in experiment [4] and 222 nM in [8].
For `CCN1c2ncccc2C(=O)N(C)c2ccc(-c3c[nH]c4ccc(F)cc34)nc21` the same measures were 63%, 17%, 59%, 706 nM and 555 nM.
For the molecule `CCN1c2ncccc2C(=O)N(C)c2ccc(-c3c[nH]c4ccccc34)nc21`, the inhibition stood at 96% in [1], 72% in experiment [2] and 93% in [3]. Further, the IC50 in [4] stood at 28 nM; in experiment [5], 49 nM; in [6] it was 12 nM; in experiment [7], 97 nM; in experiment [8] it was 28 nM; in experiment [9], 79 nM. In experiment [10], this molecule returned an IC50 of 90 nM.
In the case of `CCN1c2ncccc2C(=O)N(C)c2ccc(-c3cc[nH]c3)nc21`, the inhibition in [1] was 95%; in experiment [2], 78%; in experiment [3], 91%. Further, the 50% inhibitory concentration (IC50) in experiment [4] came out at 33 nM; in experiment [5], 1000 nM; in experiment [6] it was 320 nM; in [8], 50 nM; in experiment [10] it was 100 nM.
For the molecule `CCN1c2ncccc2C(=O)N(C)c2ccc(-c3c[nH]c4cnccc34)nc21`, the inhibition in experiment [1] amounted to 94%; in experiment [2], 64%; in experiment [3], 81%. The half-maximal inhibitory concentration (IC50) in experiment [4] was 44 nM; in experiment [5], 228 nM; in [6] it was 19 nM; in [7] it was 32 nM; in experiment [8], 98 nM; in experiment [9], less than 1 nM. The molecule also gave an IC50 in [10] of 384 nM.
